Test results reported in ChEMBL document CHEMBL5360645, “Re-Exploring the Anthracycline Chemical Space for Better Anti-Cancer Compounds” (J Med Chem, 2023).
Calls of active or inactive are those of the source. No cut-off for these calls is given here.

Legend:
Type in all cases: functional, cell-based
MEL-JUSO [1] = assay: Effect of chromatin damage activity in human MEL-JUSO cells stably expressing PAGFPH2A assessed as histone eviction measured upto 60 mins measured by confocal microscopic analysis
K562 [2] = assay: Cytotoxicity against human K562 cells incubated for 2 hrs by cell titre blue viability assay; conditions: K562, 2 h
In short: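 Viability read by CellTiter-Blue, normalized to untreated control and background-corrected. Media: K562 RPMI-1640, MelJuSo IMDM, U2OS DMEM, each with 8% FCS; 5% CO2, 37 °C.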

K562 [3] = assay: Induction of DNA damage in human K562 cells assessed as DNA double strand break measured by constant gel field electrophoresis
In short: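 Double-strand breaks resolved by constant-field gel electrophoresis and quantified as broken DNA relative to total DNA. Etoposide was the positive control. Mean ± SD of three independent experiments.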

MEL-JUSO [4] = assay: Cytotoxicity against human MEL-JUSO cells incubated for 2 hrs by cell titre blue viability assay
U2OS = assay: Cytotoxicity against human U2OS cells incubated for 2 hrs by cell titre blue viability assay
K562 [5] = assay: Induction of DNA damage in human K562 cells assessed as increase in gammaH2AX at 10 uM for 2 hrs by Western blotting analysis
In short: (§1)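 K562 cells treated 2 h with drug (10 μM; also 1 and 5 μM), washed and lysed directly in SDS sample buffer. Lysates separated by SDS-PAGE and blotted to PVDF. Probed for γH2AX (1:1000) with β-actin loading control and IRDye 800CW anti-mouse secondary; infrared imaging. γH2AX normalized to actin. Etoposide was the positive control. At 10 μM: mean ± SD of three independent experiments.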

K562 [6] = assay: Induction of DNA damage in human K562 cells assessed as increase in gammaH2AX at 1 to 5 uM for 2 hrs by Western blotting analysis; conditions: dose 1-5 µM; in short: as §1

SMILES	Activity (MEL-JUSO [1])	IC50 (K562 [2]) [nM]	Activity (K562 [3])	IC50 (MEL-JUSO [4]) [nM]	IC50 (U2OS) [nM]	Activity (K562 [5])	Activity (K562 [6])
COc1cccc2c1C(=O)c1c(O)c3c(c(O)c1C2=O)C[C@@](O)(C(=O)CO)C[C@@H]3O[C@H]1CC[C@H](O)[C@H](C)O1	Active	1620	Active	2430	10000	Active	Active
COc1cccc2c1C(=O)c1c(O)c3c(c(O)c1C2=O)C[C@@](O)(C(=O)CO)C[C@@H]3O[C@H]1C[C@H](N2CCC2)[C@H](O)[C@H](C)O1	Active	379	inactive	297	159	inactive	inactive
CC[C@@]1(O)C[C@H](O[C@H]2C[C@H](N(C)C)[C@H](O)[C@H](C)O2)c2c(O)c3c(c(O)c2[C@H]1C(=O)OC)C(=O)c1cccc(O)c1C3=O		1100	inactive	835	1130	inactive	inactive
COc1cccc2c1C(=O)c1c(O)c3c(c(O)c1C2=O)C[C@@](O)(C(C)=O)C[C@@H]3O[C@H]1C[C@H](N)[C@H](O)[C@H](C)O1 [DAUNORUBICIN]				286	61		
CC(=O)[C@]1(O)Cc2c(O)c3c(c(O)c2[C@@H](O[C@H]2C[C@H](N(C)C)[C@H](O[C@H]4C[C@H](O)[C@H](O[C@H]5CCC(=O)[C@H](C)O5)[C@H](C)O4)[C@H](C)O2)C1)C(=O)c1ccccc1C3=O		20	inactive	8	12	inactive	inactive
CC[C@@]1(O)C[C@H](O[C@H]2C[C@H](N)[C@H](O)[C@H](C)O2)c2c(O)c3c(c(O)c2[C@H]1C(=O)OC)C(=O)c1cccc(O)c1C3=O		5320	Active	4290	10000	Active	Active
COc1cccc2c1C(=O)c1c(O)c3c(c(O)c1C2=O)C[C@@](O)(C(=O)CO)C[C@@H]3O[C@H]1C[C@H](N=[N+]=[N-])[C@H](O)[C@H](C)O1	Active	84	Active	1220	10000	Active	Active
COc1cccc2c1C(=O)c1c(O)c3c(c(O)c1C2=O)C[C@@](O)(CCO)C[C@@H]3O[C@H]1C[C@H](N(C)C)[C@H](O)[C@H](C)O1	Active	1620	inactive	2870	4210	inactive	inactive
CC[C@]1(O)Cc2c(O)c3c(c(O)c2[C@@H](O[C@H]2C[C@H](N)[C@H](O)[C@H](C)O2)C1)C(=O)c1c(OC)cccc1C3=O		42	Active	372	237	Active	Active
CC(=O)[C@]1(O)Cc2c(O)c3c(c(O)c2[C@@H](O[C@H]2C[C@H](N)[C@H](O[C@H]4C[C@H](O)[C@H](O[C@H]5CCC(=O)[C@H](C)O5)[C@H](C)O4)[C@H](C)O2)C1)C(=O)c1ccccc1C3=O		230	Active	680	376	Active	Active
CC[C@@]1(O)C[C@H](O[C@H]2C[C@H](N(C)C)[C@H](O[C@H]3C[C@H](O)[C@H](O[C@H]4CCC(=O)[C@H](C)O4)[C@H](C)O3)[C@H](C)O2)c2c(cc3c(c2O)C(=O)c2c(O)cccc2C3=O)[C@H]1C(=O)OC [ACLARUBICIN]		31	inactive	99	209	inactive	inactive
COc1cccc2c1C(=O)c1c(O)c3c(c(O)c1C2=O)C[C@@](O)(C(=O)CO)C[C@@H]3O[C@H]1C[C@H](O)[C@H](O)[C@H](C)O1 [HYDROXYRUBICIN]	Active	856	Active	1900	6790	Active	Active
COc1cccc2c1C(=O)c1c(O)c3c(c(O)c1C2=O)C[C@@](O)(CCO)C[C@@H]3O[C@H]1C[C@H](N)[C@H](O)[C@H](C)O1 [13-DEOXYDOXORUBICIN]		1790	Active	1150	891	Active	Active
CC[C@]1(O)Cc2c(O)c3c(c(O)c2[C@@H](O[C@H]2C[C@H](N(C)C)[C@H](O)[C@H](C)O2)C1)C(=O)c1c(OC)cccc1C3=O	Active	1180	inactive	1810	1360	inactive	inactive
COc1cccc2c1C(=O)c1c(O)c3c(c(O)c1C2=O)C[C@@](O)(C(=O)CO)C[C@@H]3O[C@H]1C[C@H](N)[C@H](O)[C@H](C)O1 [DOXORUBICIN]	Active			523	339		
COc1cccc2c1C(=O)c1c(O)c3c(c(O)c1C2=O)C[C@@](O)(C(=O)CO)C[C@@H]3O[C@H]1C[C@H](N2CCCC2)[C@H](O)[C@H](C)O1	Active	172	inactive	73	122	inactive	inactive
COc1cccc2c1C(=O)c1c(O)c3c(c(O)c1C2=O)C[C@@](O)(C(=O)CO)C[C@@H]3O[C@H]1C[C@H](O)[C@H](N)[C@H](C)O1		381	Active	998	1120	Active	Active
COc1cccc2c1C(=O)c1c(O)c3c(c(O)c1C2=O)C[C@@](O)(C(=O)CO)C[C@@H]3O[C@H]1C[C@H](N(C)C)[C@H](O[C@H]2C[C@H](O)[C@H](O[C@H]3CCC(=O)[C@H](C)O3)[C@H](C)O2)[C@H](C)O1 (single isomer, unassigned)	Active	19	inactive		11	inactive	inactive
COc1cccc2c1C(=O)c1c(O)c3c(c(O)c1C2=O)C[C@@](O)(C(=O)CO)C[C@@H]3O[C@H]1C[C@H](N2CCOCC2)[C@H](O)[C@H](C)O1	Active	64	inactive	51	77	inactive	inactive
COc1cccc2c1C(=O)c1c(O)c3c(c(O)c1C2=O)C[C@@](O)(C(=O)CO)C[C@@H]3O[C@H]1C[C@H](O)[C@H](N(C)C)[C@H](C)O1	Active	129		433	285		
COc1cccc2c1C(=O)c1c(O)c3c(c(O)c1C2=O)C[C@@](O)(C(=O)CO)C[C@@H]3O[C@H]1C[C@H](N2CCCCC2)[C@H](O)[C@H](C)O1	Active	195	inactive	78	105	inactive	inactive
CC(=O)[C@]1(O)Cc2c(O)c3c(c(O)c2[C@@H](O[C@H]2C[C@H](N)[C@H](O)[C@H](C)O2)C1)C(=O)c1ccccc1C3=O [IDARUBICIN]				89	24		
